Shown are actives, neighbours in structure and some others; about 2.2% of the full set was active somewhere.
PMI activator – activators of human phosphomannose isomerase | purified human PMI, coupled resazurin fluorescence, 20 min; stronger effect = higher value; 1 = vehicle control, 0 substrate-free wells | activation factor at 20 µM | 0.005% of 190,000 active | AID 1214;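 active means activation factor of 2 or more at 20 µM, relative to plate controls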
ROMK primary – modulates human ROMK potassium channel activity; Tet-inducible ROMK, thallium flux fluorescence; actives lie on both sides; B-score at 10 µM; 2% of 130,000 active; AID 1918;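 active means signal ratio slope over the read window, or its plate-corrected B-score, at least 3 SD from the plate mean, either direction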;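 further: B-score of the F/F0 ratio slope over 7 to 12 s after thallium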
Target sequence (P48048 whole entry, looked up): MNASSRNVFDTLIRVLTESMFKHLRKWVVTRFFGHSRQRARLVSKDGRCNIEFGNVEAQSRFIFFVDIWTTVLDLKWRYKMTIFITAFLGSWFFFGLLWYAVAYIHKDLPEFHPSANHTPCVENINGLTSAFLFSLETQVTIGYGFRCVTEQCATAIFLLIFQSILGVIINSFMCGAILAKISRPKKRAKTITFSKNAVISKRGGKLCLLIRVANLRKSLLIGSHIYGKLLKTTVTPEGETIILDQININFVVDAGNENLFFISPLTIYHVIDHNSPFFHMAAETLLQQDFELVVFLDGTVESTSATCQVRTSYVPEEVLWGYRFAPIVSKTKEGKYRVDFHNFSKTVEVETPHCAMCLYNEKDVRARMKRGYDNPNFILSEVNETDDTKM
G6PDH counter – inhibits Leuconostoc G6PDH, flagging false hits in G6PDH-based assays; Purified L. mesenteroides G6PDH, diaphorase/resazurin coupled fluorescence, 45 min; inhibition, % at 5 µM; 0.12% of 200,000 active; in the data active means inhibition above about 50%
Diaph act CS – activates diaphorase or chemically reduces, flagging diaphorase assay artifacts; Diaphorase/resazurin coupled assay, resorufin fluorescence, 16 min; stronger effect = higher value; 1 = vehicle wells, 0 = NADH-free wells; activation factor at 20 µM; 0.005% of 190,000 active; AID 1229;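 active means diaphorase activity raised at least twofold by the compound at 20 µM; inactive means activation factor below 2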
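Test system: Clostridium kluyveri diaphorase, purified enzyme. Buffer or medium: 50 mM HEPES pH 7.4 buffer plus MgCl2 and Tween 20. Also added: 0.114 mM NADH and 0.1 mM resazurin, final amounts. Dosing: compound 20 µM once, DMSO 1%. Schedule: 16 min enzyme reaction, ambient temperature. Detection: fluorescence of resorufin, 544 nm excitation, 590 nm emission.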
Diaph inh CS – diaphorase inhibition or chemical oxidation counter-screen; diaphorase resazurin-to-resorufin fluorescence, NADH, 16 min; bacterial (C. kluyveri) enzyme, not human; inhibition, % at 20 µM; 0.69% of 190,000 active; AID 1217;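 active means primary screen inhibition at 20 µM above a set limit, cut at about 50% in these data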
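Assay system: diaphorase enzyme from Clostridium kluyveri. Quantity: enzyme working solution with 0.14 U/mL diaphorase. Schedule: reaction incubation of 16 min at room temperature. Technique: resorufin fluorescence, excitation 544 nm, emission 590 nm. Controls: No-NADH positive control and DMSO neutral control.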
PMI act hi M6P – activators of human phosphomannose isomerase at near-saturating mannose 6-phosphate; coupled PMI enzyme assay, resazurin fluorescence, 20 min; stronger effect = higher value; 1 = untreated enzyme, 0 = substrate-free blank; P34949; 0.34% of 190,000 active; activation factor at 20 µM;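 active means activation factor of 2 or more at 20 µM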
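test system = human PMI in coupled enzyme assay | medium = HEPES-buffered pH 7.4 with magnesium and detergent | also added = 1.0 mM mannose-6-phosphate substrate with 0.22 mM NADP+ | compound = 20 µM single dose | times = 20 min incubation at room temperature | measured by = resorufin fluorescence (Ex 544/Em 590 nm) from resazurin via diaphorase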
ROMK retest – retested hit modulating human ROMK potassium channel; shares compounds with ROMK primary; ROMK thallium flux, fluorescence ratio; stronger effect = lower value; normalized thallium flux (F/F0 slope) at 10 µM; 54% of 3,000 active; AID 1917;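 active means Flux at 10 µM at least 3 SD below or above vehicle control mean in one or both replicates; inconclusive means no clear call, values can overlap the other calls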
A number is an active result; 0 = inactive; ? = inconclusive; - = no result shown.

SMILES	PMI activator	ROMK primary	G6PDH counter	Diaph act CS	Diaph inh CS	PMI act hi M6P	ROMK retest
Cn1nc(-c2ccc(Cl)cc2)c2cc(C(=O)NCCCN3CCCC3)sc21	0	-	0	0	0	0	0.059
O=C(Nc1ccc(S(=O)(=O)N2CCOCC2)cc1)c1cccs1	0	0	0	0	0	0	-
O=C(CNc1ccc2ccccc2c1)N/N=C/c1ccc(C(=O)O)cc1	0	0	0	0	59.4	0	-
Cc1cccc(C)c1-n1c(C)cc(/C=N/NC(N)=S)c1C	0	2.8	0	0	0	0	0
COCc1cc(C)nc(SCC[N+](C)(C)CC(=O)Nc2cccc(C(F)(F)F)c2)c1C#N	0	-2.6	0	0	0	0	0.059
COc1ccc2c(c1OC)C(=O)N(c1ccc(C)cc1)C2	-	0	-	-	-	-	-
CCc1nc(CN2CCN(Cc3ccc(F)c(F)c3)C(CCO)C2)c(C)[nH]1 (centres undefined)	0	-	0	0	0	0	-
Cc1cc(C(=O)NCC23CC4CC(CC(C4)C2)C3)c(C)o1	0	0	0	0	0	0	-
Cc1ccc(-c2nnc(CSc3nnc(COc4ccccc4)n3-c3ccc(C)cc3)o2)cc1	0	0	0	0	0	0	-
CN(c1ccc(Cl)cc1)c1cc(=O)n(C)c2ccccc12	0	-	0	0	0	0	-
CCOC(=O)c1c(NC(=S)Nc2ccccc2)sc2c1CCN(CCc1ccccc1)C2	0	-	0	0	0	0	0.061
Cc1cc(C)n2nc(SCC(=O)c3cc(C)n(-c4cc(C)on4)c3C)nc2n1	0	-	0	0	0	0	0
Cn1c(=O)c([N+](=O)[O-])c(-n2ccnc2)c2ccccc21	0	-8.3	0	0	0	0	0.048
CCOc1ccccc1CNS(=O)(=O)c1ccc2[nH]c(=O)sc2c1	0	-3.5	0	0	0	0	0
Cc1cccc(NS(=O)(=O)c2ccc3[nH]c(=O)cc(C(=O)OC(C)C(=O)Nc4ccc([N+](=O)[O-])cc4)c3c2)c1 (centres undefined)	0	-3.06	0	0	0	0	?
C/C(=N\NC(=O)c1c(Cl)cnn1C)c1ccc(NC(=O)c2ccncc2)cc1	0	0	0	0	0	0	-
CC1Cc2ccccc2N1CC(=O)NC(=O)NC1CCCCC1 (centres undefined)	0	0	0	0	0	0	-
C=C(c1ccc(OC)cc1)c1ccc(OC)cc1	0	1.9	0	0	0	0	0
O=[N+]([O-])c1cc(S(=O)(=O)N2CCCCCC2)ccc1F	0	-	0	0	0	0	0.054
COc1ccc(C(=O)NN(C)c2nc(C(F)(F)F)nc3ccccc23)cc1	0	3.5	0	0	0	0	0
CC(=O)c1ccc(N(C(=O)c2csnn2)C(C(=O)NC(C)(C)C)c2cccs2)cc1 (centres undefined)	0	0	0	0	0	0	-
NS(=O)(=O)c1ccc(CCNC(=O)c2cccc(OC(F)F)c2)cc1	0	0	0	0	0	0	-
O=C(Nc1ccc2c(c1)OCO2)c1ccc(Br)c(S(=O)(=O)N2CCCC2)c1	0	-2.9	0	0	0	0	0.066
COc1ccc(NC(=S)NNc2ccc([N+](=O)[O-])cc2S(=O)(=O)Nc2ccc(C)cc2C)cc1	0	0	0	0	0	0	-
CC1(C)Cc2c(C#N)c(SCCOc3ccccc3)nc(N3CCOCC3)c2CO1	0	-	0	0	0	0	?
SMILES	PMI activator	ROMK primary	G6PDH counter	Diaph act CS	Diaph inh CS	PMI act hi M6P	ROMK retest
O=C(N/N=C/c1ccc(-c2cccc([N+](=O)[O-])c2)o1)[C@H]1C[C@@H]1c1ccccc1	0	-	0	0	0	0	-
CN1C(=O)/C(=C/C=C2\SCCN2C)N(C)C1=S	0	0	0	0	0	0	-
C/C(=N\NC(=O)c1cc2ccccc2cc1O)c1cc2ccccc2o1	-	-	-	-	-	-	0.13
CCOC(=O)C(Cc1ccccc1)c1ccnc2ncnn12 (centres undefined)	0	0	0	0	0	0	-
CN(C)c1ccc(N=C/C=C2/N(C)c3ccccc3C2(C)C)cc1	0	-	0	0	0	0	0.054
Cc1[nH]c2ccccc2c1/C=N/NC(N)=S	-	0	-	-	-	-	-
CC1=C(C)CS(=O)N(S(=O)(=O)c2ccccc2)C1 (centres undefined)	0	-5.5	0	0	0	0	0.047
O=C(c1ccc(Cl)cc1)c1cc([N+](=O)[O-])ccc1N1CCOCC1	0	0	0	0	0	0	-
COCc1cc(C)nc(SCC(=O)Nc2ccc(C)c(C)c2)c1C#N	0	0	0	0	0	0	-
CCOC(=O)c1c(C)n(C)c2ccc(OC)c(NC(=O)CN3CCSCC3)c12	0	0	0	0	0	0	-
CCOc1cc2c3c(c1)C(C)CC(C)(C)N3C(=O)C2=O (centres undefined)	0	-	0	0	0	0	-
Cc1ncn(-c2ccc(C(=O)Oc3ccccc3)cn2)n1	0	0	0	0	0	0	-
COc1ccc(CCNC(=O)CCCn2nc(C)c([N+](=O)[O-])c2C)cc1OC	0	0	0	0	0	0	-
S=c1[nH]nc(-c2cccc3ccccc23)n1-c1cccnc1	-	0	-	-	-	-	-
CCn1c(=O)cc(SCC(=O)NCc2ccco2)c2ccccc21	0	3.52	0	0	0	0	0
CCC(C)NC(=S)NNC(=O)c1ccc(C(C)(C)C)cc1 (centres undefined)	0	-	0	0	0	0	?
Cc1ccc2c(c1)C(=O)C(=O)N2CCCOc1ccccc1	-	3.6	0	-	-	-	0
Cc1ccc(NC(=O)c2cc(S(=O)(=O)N3CCOCC3)c(Br)s2)cc1	0	-	0	0	0	0	0
CCN(Cc1cnn(C)c1)Cc1nc(C(c2ccccc2)c2ccccc2)no1	0	0	0	0	0	0	-
COc1ccccc1OP(=O)(O)Oc1ccccc1OC	0	0	0	0	0	0	-
Cc1ccc(-c2nc3cc(N)ccc3o2)cc1	0	-	0	0	0	0	-
Cc1ccsc1/C=N/NC(=O)C(=O)NCC(C)C	0	0	0	0	0	0	-
CCOc1ccc(C(=O)Nc2ccc3c(c2)OCCO3)cc1[N+](=O)[O-]	0	-3.3	0	0	0	0	0
COc1cc(NC(=S)N2CCN(C(=O)C3CCCO3)CC2)c(OC)cc1Cl (centres undefined)	0	-	0	0	0	0	-
OC(COC(c1ccc(Cl)cc1)c1ccc(Cl)cc1)CN1CCCC1 (centres undefined)	0	-3.9	0	0	0	0	0.057
COc1cc2ncnc(NCc3ccccc3C)c2cc1OC	0	-	0	0	0	0	?

Screens as filed in PubChem BioAssay.
